What all share (format): functional
The subject of experiment [1] is Onchocerca gutturosa. As to the kind of experiment: Mean motility score for treated Onchocerca gutturosa involving LLCMK2 feeder cells at a concentration of 3.05*10e-8 M at 0.5 h. In short, it runs like this:
(§1)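 One male O. gutturosa per well over LLCMK2 feeder cells in MEM with 10% heat-inactivated FCS, antibiotics and bicarbonate, 5% CO2; compound introduced in DMSO (≤0.016%, equal DMSO in controls). Motility scored 0 (immotile) to 10 (maximal control activity) every 30 min to 4.5 h, then at 1, 2, 3, 4 and 7 days.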

The test system of experiment [2] is Onchocerca gutturosa. In words: Mean motility score for treated Onchocerca gutturosa involving LLCMK2 feeder cells at a concentration of 3.1*10e-6 M at 4 h. Put shortly:
(§2)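 Single male O. gutturosa worms (obtained following abattoir slaughter) per well in Eagle's MEM with 10% heat-inactivated fetal calf serum, penicillin, streptomycin, amphotericin B and bicarbonate, over LLCMK2 feeder cells, 5% CO2 in air. Drug dissolved in DMSO; controls received matched DMSO ≤0.016%. Motility scored 0 (immotile) to 10 (maximum control activity) every 30 min to 4.5 h, then days 1, 2, 3, 4, 7.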

In experiment [3] the test system is Onchocerca gutturosa. In words: Mean motility score for treated Onchocerca gutturosa involving LLCMK2 feeder cells at a concentration of 3.05*10e-8 M at 1 h. Put shortly: as §1
For experiment [4], the system named is Onchocerca gutturosa. In words: Mean motility score for treated Onchocerca gutturosa involving LLCMK2 feeder cells at a concentration of 4.88*10e-8M at 24 h. Put shortly:
as §2

Experiment [5] relates to Onchocerca gutturosa. As to the kind of experiment: Mean motility score for treated Onchocerca gutturosa involving LLCMK2 feeder cells at a concentration of 4.88*10e-8M at 4.5 h. Put shortly: as §2
Experiment [6] has as its system Onchocerca gutturosa. As to the kind of experiment: Mean motility score for treated Onchocerca gutturosa involving LLCMK2 feeder cells at a concentration of 1.95*10e-8 M at 4 h. Put shortly:
as §1

The subject of experiment [7] is Onchocerca gutturosa. As to the kind of experiment: Mean motility score for treated Onchocerca gutturosa involving LLCMK2 feeder cells at a concentration of 3.1*10e-6 M at 1 h. Put shortly: as §2
Experiment [8] concerns Onchocerca gutturosa. As to the kind of experiment: Mean motility score for treated Onchocerca gutturosa involving LLCMK2 feeder cells at a concentration of 1.95*10e-8 M at 0.5 h. Put shortly: as §1
Experiment [9] has as its system Onchocerca gutturosa. As to the kind of experiment: Mean motility score for treated Onchocerca gutturosa involving LLCMK2 feeder cells at a concentration of 1.95*10e-8 M at 168 h. In short, it runs like this: as §1
Experiment [10] deals with Onchocerca gutturosa. In words: Mean motility score for treated Onchocerca gutturosa involving LLCMK2 feeder cells at a concentration of 4.88*10e-8M at 48 h. In short, it runs like this:
as §2

Another experiment concerns Onchocerca volvulus. As to the kind of experiment: Colorimetric quantification of male Onchocerca volvulus viability, expressed as % inhibition of formazan formation at 5*10e-6 M conc. by using tetrazolium Dye MTT assay. Put shortly:
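Male O. volvulus dissected from human nodules within 24 h (kept in medium on ice), cultured without feeder cells in medium with 10% serum; drug from DMSO stock. MTT after 96 h: single worm, 0.5 mg/mL MTT, 30 min at 36.5 °C, formazan dissolved in DMSO 1 h at room temperature, absorbance 490 nm against DMSO blank.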
Background: Tetrazolium dyes change colour on reduction, which living cells bring about.

For experiment [11], the system named is Onchocerca gutturosa. As to the kind of experiment: Mean motility score for treated Onchocerca gutturosa involving LLCMK2 feeder cells at a concentration of 3.1*10e-6 M at 168 h. In short, it runs like this: as §2
The subject of experiment [12] is Onchocerca gutturosa. As to the kind of experiment: Mean motility score for treated Onchocerca gutturosa involving LLCMK2 feeder cells at a concentration of 4.88*10e-8M at 96 h. In short, it runs like this:
as §2

Experiment [13] relates to Onchocerca gutturosa. In words: Mean motility score for treated Onchocerca gutturosa involving LLCMK2 feeder cells at a concentration of 1.95*10e-8 M at 96 h. In short, it runs like this:
as §1

For experiment [14], the system named is Onchocerca gutturosa. As to the kind of experiment: Mean motility score for treated Onchocerca gutturosa involving LLCMK2 feeder cells at a concentration of 3.1*10e-6 M at 48 h. Put shortly:
as §2

Experiment [15] relates to Onchocerca gutturosa. In words: Mean motility score for treated Onchocerca gutturosa involving LLCMK2 feeder cells at a concentration of 1.95*10e-8 M at 72 h. Put shortly: as §1
The test system of experiment [16] is Onchocerca gutturosa. In words: Mean motility score for treated Onchocerca gutturosa involving LLCMK2 feeder cells at a concentration of 4.88*10e-8M at 1 h. Put shortly: as §2
For experiment [17], the system named is Onchocerca gutturosa. In words: Mean motility score for treated Onchocerca gutturosa involving LLCMK2 feeder cells at a concentration of 1.95*10e-8 M at 3 h. The settings on record: in the assay text read “1.95*10e-7 M” for “1.95*10e-8 M”. In short, it runs like this: as §1
The subject of experiment [18] is Onchocerca gutturosa. As to the kind of experiment: Mean motility score for treated Onchocerca gutturosa involving LLCMK2 feeder cells at a concentration of 3.1*10e-6 M at 24 h. Put shortly:
as §2

The test system of experiment [19] is Onchocerca gutturosa. In words: Mean motility score for treated Onchocerca gutturosa involving LLCMK2 feeder cells at a concentration of 3.05*10e-9 M at 2 h. In short, it runs like this: as §2
The test system of experiment [20] is Onchocerca gutturosa. In words: Mean motility score for treated Onchocerca gutturosa involving LLCMK2 feeder cells at a concentration of 3.05*10e-9 M at 0.5 h. In short, it runs like this:
as §1

For the next experiment, the system named is Acanthocheilonema viteae. In words: anti-filarial Activity was measured against Acanthocheilonema viteae in jirds at 50 mg/kg/day(5 days) dose. In short, it runs like this: (§3)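 Jirds with established B. pahangi or A. viteae infections were given drug once daily for 5 days by subcutaneous injection, at the maximum tolerated dose and, where supply allowed, graded lower doses. Tolerance was first checked in noninfected jirds with a single 200 mg/kg oral or subcutaneous dose, watching 72 h for excessive weight loss or death. Macrofilarial suppression was the read-out.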

For experiment [21], the system named is Onchocerca gutturosa. As to the kind of experiment: Colorimetric quantification of male Onchocerca gutturosa viability, expressed as % inhibition of formazan formation at 1.21*10e-8M conc. by using tetrazolium Dye MTT assay. In short, it runs like this: (§4)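 Single intact male O. gutturosa, cultured with LLCMK2 feeder cells in MEM + 10% heat-inactivated FCS (5% CO2), drug added from DMSO (≤0.016% DMSO in controls). MTT read after 168 h: worm in 0.5 mg/mL MTT, 30 min at 36.5 °C, formazan solubilized in DMSO 1 h at room temperature, absorbance 490 nm vs DMSO blank.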

In experiment [22] the test system is Onchocerca gutturosa. As to the kind of experiment: Mean motility score for treated Onchocerca gutturosa involving LLCMK2 feeder cells at a concentration of 1.94*10e-7M at 48 h. Put shortly:
as §1

The subject of experiment [23] is Onchocerca gutturosa. In words: Mean motility score for treated Onchocerca gutturosa involving LLCMK2 feeder cells at a concentration of 1.21*10e-8M at 96 h. Put shortly: as §1
Experiment [24] concerns Onchocerca gutturosa. As to the kind of experiment: Mean motility score for treated Onchocerca gutturosa involving LLCMK2 feeder cells at a concentration of 1.94*10e-7M at 1.5 h. In short, it runs like this: as §1
Experiment [25] deals with Onchocerca gutturosa. As to the kind of experiment: Colorimetric quantification of male Onchocerca gutturosa viability, expressed as % inhibition of formazan formation at 1.94*10e-7M conc. by using tetrazolium Dye MTT assay. Put shortly: as §4
The test system of a further experiment is Brugia pahangi. In words: anti-filarial Activity was measured against Brugia pahangi in jirds at 100 mg/kg/day(5 days) dose. Put shortly: as §3
Experiment [26] relates to Onchocerca gutturosa. In words: Mean motility score for treated Onchocerca gutturosa involving LLCMK2 feeder cells at a concentration of 5*10e-5 M at 168 h(O = IMMOTILE). Put shortly:
as §2

Experiment [27] deals with Onchocerca gutturosa. In words: Mean motility score for treated Onchocerca gutturosa involving LLCMK2 feeder cells at a concentration of 1.21*10e-8M at 2 h. Put shortly: as §1
In experiment [28] the test system is Onchocerca gutturosa. As to the kind of experiment: Mean motility score for treated Onchocerca gutturosa involving LLCMK2 feeder cells at a concentration of 1.21*10e-8M at 1 h. In short, it runs like this:
as §1

Experiment [29] has as its system Onchocerca gutturosa. As to the kind of experiment: Mean motility score for treated Onchocerca gutturosa involving LLCMK2 feeder cells at a concentration of 1.94*10e-7M at 24 h. In short, it runs like this: as §1

In general, Inhibition refers to the percentage by which the read-out fell short of the control. Low values mean little suppression, high ones strong suppression. Regarding `C/C(=N\NC(=S)N1CCCCCC1)c1ccccn1`, the Motility in the experiment on Onchocerca gutturosa [1] worked out at 9.8; in the experiment on Onchocerca gutturosa [2] it was 9; in the experiment on Onchocerca gutturosa [3], 9; in the experiment with Onchocerca gutturosa [4], 4; in the experiment with Onchocerca gutturosa [5] it was 9.8; in the experiment on Onchocerca gutturosa [6] it was 10. Also, the Motility with Onchocerca gutturosa [7] was 9.8; with Onchocerca gutturosa [8], 8.8; in the experiment on Onchocerca gutturosa [9], 0; in the experiment with Onchocerca gutturosa [10] it was 4; with Onchocerca gutturosa [11], 0; with Onchocerca gutturosa [12], 1.5. In addition, the Motility in the experiment on Onchocerca gutturosa [13] was 0; with Onchocerca gutturosa [14] it was 2.8; with Onchocerca gutturosa [15], 1; in the experiment with Onchocerca gutturosa [16], 9; in the experiment on Onchocerca gutturosa [17], 10; with Onchocerca gutturosa [18], 4. The Inhibition in the experiment with Onchocerca volvulus is recorded as 58.2%.
Take `C/C(=N\NC(S)=Nc1ccccc1N)c1ccccn1`: the Motility is 7.5 in the experiment on Onchocerca gutturosa [19]; 8.8 in the experiment with Onchocerca gutturosa [20]; 4 in the experiment with Onchocerca gutturosa [22]; 3.8 in the experiment on Onchocerca gutturosa [23]; 8 in the experiment with Onchocerca gutturosa [24]; 0 in the experiment with Onchocerca gutturosa [26]. The Motility is recorded as 3.3 in the experiment with Onchocerca gutturosa [27], 8.5 in the experiment with Onchocerca gutturosa [28] and 8 in the experiment with Onchocerca gutturosa [29]. Further, the Suppression in the experiment on Acanthocheilonema viteae and in the experiment with Brugia pahangi was 100% each time. For the same compound, the values for the Inhibition in the experiment on Onchocerca gutturosa [21] and in the experiment on Onchocerca gutturosa [25] were 27.9% and 84.8%, respectively.

The values above are taken from ChEMBL document CHEMBL1125672, “2-acetylpyridine thiosemicarbazones. 13. Derivatives with antifilarial activity” (1991).
